Measured values published in the array DNA melting data of Ke et al. (doi:10.1101/2024.01.08.574731).

Columns and labels:
[1] = melting temperature; fluorescence melt of hairpins on a sequencing array, two-state fit, raised by 9.35 °C to match UV melts; settings: sodium 0.088 M
In short: (§1)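 Cy3 fluorescence of library hairpins on a sequenced MiSeq flow cell, with annealed Cy3 and quencher oligos, was imaged in 50 mM Na-HEPES pH 8.0, 25 mM NaCl in 2.5 °C steps up to 60 °C. Signals were normalised to pre-quench Cy3 and to control variants. Melting temperature and folding enthalpy came from bootstrapped two-state fits, inverse-variance combined over four replicates. Fitted temperatures were raised by 9.35 °C to match UV melts.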

[2] = folding enthalpy; higher = less favourable; fluorescence melt of hairpins on a sequencing array, two-state fit; settings: sodium 0.088 M
In short: as §1

Row | Sequence | Tm [1] | folding enthalpy [2]
1 | GCCAACCCGAAAGGGGGC (((..(((....)))))) | 51.8 °C | -18.8 kcal/mol
2 | GCTAACGAAAGTTAGAGC ((((((....)))..))) | 45.8 °C | -16.1 kcal/mol
3 | GTCACACGAAAGTGGGAC (((.(((....))).))) | 69.1 °C | -31.9 kcal/mol
4 | GAGACCGAAAGGTACTC ((((((....))).))) | 43.3 °C | -17.5 kcal/mol
5 | CGGAACGGAAACGTGCCG (((.(((....))).))) | 56 °C | -44.3 kcal/mol
6 | GTCCACGGAAACGTGGGC (.(((((....))))).) | 62.1 °C | -28.2 kcal/mol
7 | GCACGTGGAAACACGCGC ((.((((....)))).)) | 57.5 °C | -38.4 kcal/mol
8 | GATCGCGGTTGCGATC ((((((....)))))) | 68.9 °C | -25.1 kcal/mol
9 | GAAGCCGAAAGGCATTTC ((((((....)))..))) | 25.9 °C | -6.75 kcal/mol
10 | GACTCCCGAAAGGGCGTC (((.(((....))).))) | 53.5 °C | -27.3 kcal/mol
11 | GTCTGGGGAAACTCAGAC (((((.(....).))))) | 49.1 °C | -43.7 kcal/mol
12 | GTCACTGGAAACAGTAAC ((.((((....)))).)) | 31.3 °C | -15.6 kcal/mol
13 | GTCCCAGGAAACTGAGAC (((.(((....))).))) | 39 °C | -28 kcal/mol
14 | GGTGTTCGAAAGAAGACC (((.(((....))).))) | 50.5 °C | -40.4 kcal/mol
15 | GGTATGGGAAACCACACC (((.(((....))).))) | 38.6 °C | -27 kcal/mol
16 | GGCCGTGGAAACGTGGCC ((((..(....)..)))) | 55.5 °C | -39.9 kcal/mol
17 | GTGAGTGGAAACGCTTAC ((.((.(....).)).)) | 33.1 °C | -16.2 kcal/mol
18 | GGCATACGAAAGTACGCC (((.(((....))).))) | 51.8 °C | -32.1 kcal/mol
19 | GAGCAGGCGAAAGCCCTC (((..(((....)))))) | 31.7 °C | -9.52 kcal/mol

Row | Sequence | Tm [1] | folding enthalpy [2]
20 | GCACTGCGAAAGCACTGC (((.(((....))).))) | 44.4 °C | -28.1 kcal/mol
21 | GATCAGGGAACTGATC ((((((....)))))) | 55.5 °C | -33 kcal/mol
22 | GTCCGCGAAAGCGTAGAC ((((((....)))..))) | 43 °C | -16.7 kcal/mol
23 | GATCCATTAATGGATC ((((((....)))))) | 54.8 °C | -38.7 kcal/mol
24 | GGAACCCCGAAAGGGTCC (((..(((....)))))) | 45.9 °C | -15.5 kcal/mol
25 | GATCGTACTTACGATC ((((((....)))))) | 55.3 °C | -39.8 kcal/mol
26 | GAGTTTGCGAAAGCACTC (((..(((....)))))) | 34.1 °C | -15.2 kcal/mol
27 | GGAAGAGGAAACTCTCCC ((.((((....)))).)) | 32.9 °C | -18.2 kcal/mol
28 | GTGGGTGGAAACACCCGC (.(((((....))))).) | 63.3 °C | -22.7 kcal/mol
29 | GGTCACGAAAGTGTCACC ((((((....)))..))) | 37.9 °C | -13.3 kcal/mol
30 | GATCCGCATACGGATC ((((((....)))))) | 61.5 °C | -37.9 kcal/mol
31 | GCAGACGAAAGTCTTGC ((((((....))).))) | 51.3 °C | -27 kcal/mol
32 | GTAGGCGAAAGCCTGTAC ((((((....)))..))) | 34.6 °C | -9.44 kcal/mol
33 | GTTTTGGGAAACCAGAAC (((.(((....))).))) | 38.1 °C | -26.9 kcal/mol
34 | GATGAGACGAAAGTCATC (((..(((....)))))) | 35.9 °C | -13.4 kcal/mol
35 | GATCCAAACATGGATC ((((((....)))))) | 50.8 °C | -32.7 kcal/mol
36 | GTCAACGAAAGTTTGAC ((((((....))).))) | 46.9 °C | -28.6 kcal/mol
37 | GGAAGACCGAAAGGTTCC (((..(((....)))))) | 37.4 °C | -16 kcal/mol
38 | GATCTTTCGAAAGATC ((((((....)))))) | 49.3 °C | -40.8 kcal/mol
